According to ChEMBL document CHEMBL1151953, “Biomimetic transformation and biological activities of Globiferin, a terpenoid benzoquinone from Cordia globifera” (J Nat Prod, 2009):
Values after ≈ are worked out from the molar mass of the structure shown.

Columns and labels:
[1] = system: Plasmodium falciparum; assay: Antiplasmodial activity against multidrug-resistant Plasmodium falciparum K1; format: functional, organism-based
Procedure, shortened: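 Parasites kept in continuous in vitro culture (Trager–Jensen method); activity assessed by a microculture radioisotope technique.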

[2] = system: Mycobacterium tuberculosis; assay: Antimicrobial activity against Mycobacterium tuberculosis H37Ra by microplate alamar blue assay; format: functional, organism-based
[3] = system: Candida albicans; assay: Antifungal activity against Candida albicans by XTT assay; format: functional, organism-based
[4] = system: Vero; assay: Cytotoxicity against african green monkey Vero cells by sulforhodamine B assay; format: cell-based; settings: Chlorocebus sabaeus
Procedure, shortened: (§1)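 Cell lines used were KB (human oral epidermoid carcinoma), BC (human breast cancer), NCI-H187 (human small cell lung cancer) and Vero (African green monkey kidney fibroblasts). Cytotoxicity was read colorimetrically by the Skehan method, with ellipticine as the reference substance.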

[5] = system: KB; assay: Cytotoxicity against human KB cells by sulforhodamine B assay; format: functional, cell-based; procedure, shortened: as §1
[6] = Cytotoxicity against human BC1 cells by sulforhodamine B assay; format: functional, cell-based; procedure, shortened: as §1
[7] = system: NCI-H187; assay: Cytotoxicity against human NCI-H187 cells by sulforhodamine B assay; format: functional, cell-based; procedure, shortened: as §1

Structure (SMILES)	IC50 [1] [µg/mL]	MIC [2] [µg/mL]	IC50 [3] [µg/mL]	IC50 [4] [µg/mL]	IC50 [5] [µg/mL]	IC50 [6] [µg/mL]	IC50 [7] [µg/mL]	IC50 [2] [µg/mL]
C[C@H]1[C@@H](O)O[C@@H]2O[C@@]3(C)CC[C@H]4[C@H](C)CC[C@@H]1[C@@]24OO3 [ARTENIMOL]	0.0012 (≈ 0.00422 µM)	–	–	–	–	–	–	–
C/C1=C/CC/C(C)=C/CC2=C(C1)C(=O)C=CC2=O [GLOBIFERIN]	2.1 (≈ 8.67 µM)	6.2 (≈ 25.6 µM)	> 20	> 50	> 20	> 20	0.5 (≈ 2.06 µM)	–
CC(C)=CCCC1(C)C=Cc2cc(O)ccc2O1 (stereo not drawn) [CORDIACHROMENE A]	> 20	12.5 (≈ 51.2 µM)	11.2 (≈ 45.8 µM)	> 50	> 20	> 20	> 20	–
NNC(=O)c1ccncc1 [ISONIAZID]	–	–	–	–	–	–	–	0.05 (≈ 0.365 µM)
NC[C@H]1O[C@H](O[C@H]2[C@H](O)[C@@H](O[C@H]3O[C@H](CO)[C@@H](O)[C@H](N)[C@H]3O)[C@H](N)C[C@@H]2N)[C@H](O)[C@@H](O)[C@@H]1O [KANAMYCIN]	–	–	–	–	–	–	–	2.5 (≈ 5.16 µM)
C=C[C@]1(C)Cc2c(OC(=O)c3ccccc3)ccc(OC(=O)c3ccccc3)c2C[C@@H]1C(=C)C	> 20	200 (≈ 442 µM)	> 20	> 50	> 20	> 20	> 20	–
C=C[C@]1(C)Cc2c(OC(C)=O)ccc(OC(C)=O)c2C[C@@H]1C(=C)C	0.4 (≈ 1.22 µM)	25 (≈ 76.1 µM)	> 20	7.3 (≈ 22.2 µM)	8.5 (≈ 25.9 µM)	9.2 (≈ 28 µM)	5.1 (≈ 15.5 µM)	–
C=C[C@@]1(C)CC2=C(C[C@H]1C(=C)C)C(=O)C=CC2=O [Cordiachrome C]	0.2 (≈ 0.825 µM)	1.5 (≈ 6.19 µM)	4.6 (≈ 19 µM)	1.4 (≈ 5.78 µM)	1.5 (≈ 6.19 µM)	1.8 (≈ 7.43 µM)	0.2 (≈ 0.825 µM)	–
C/C(C=O)=C\CCC1(C)C=Cc2cc(O)ccc2O1 (stereo not drawn) [ELAEAGIN]	3.6 (≈ 13.9 µM)	12.5 (≈ 48.4 µM)	> 20	20 (≈ 77.4 µM)	> 20	> 20	6.1 (≈ 23.6 µM)	–
Cc1c2ccncc2c(C)c2c1[nH]c1ccccc12 [ELLIPTECINE]	–	–	–	–	–	0.2 (≈ 0.812 µM)	0.3 (≈ 1.22 µM)	–
CO[C@H]1/C=C/O[C@@]2(C)Oc3c(C)c(O)c4c(O)c(c(/C=N/N5CCN(C)CC5)c(O)c4c3C2=O)NC(=O)/C(C)=C\C=C\[C@H](C)[C@H](O)[C@@H](C)[C@@H](O)[C@@H](C)[C@H](OC(C)=O)[C@@H]1C [RIFAMPIN]	–	–	–	–	–	–	–	0.0047 (≈ 0.00571 µM)
C=C1CCC[C@@]2(C)CC3=C(C[C@@H]12)C(=O)C=CC3=O [CORDIACHROME B]	1.5 (≈ 6.19 µM)	12.5 (≈ 51.6 µM)	7.7 (≈ 31.8 µM)	1.7 (≈ 7.02 µM)	6 (≈ 24.8 µM)	6.4 (≈ 26.4 µM)	0.4 (≈ 1.65 µM)	–
C/C(C=O)=C\CC/C(C)=C/Cc1cc(O)ccc1O [ALLIODORIN]	3.1 (≈ 11.9 µM)	12.5 (≈ 48 µM)	> 20	14.1 (≈ 54.2 µM)	12 (≈ 46.1 µM)	10.3 (≈ 39.6 µM)	2.2 (≈ 8.45 µM)	–
C[C@@H]1[C@H](O)[C@@H](C)/C=C/C=C/C=C/C=C/C=C/C=C/C=C/[C@H](O[C@@H]2O[C@H](C)[C@@H](O)[C@H](N)[C@@H]2O)C[C@@H]2O[C@](O)(C[C@@H](O)C[C@@H](O)[C@H](O)CC[C@@H](O)C[C@@H](O)CC(=O)O[C@H]1C)C[C@H](O)[C@H]2C(=O)O [AMPHOTERICIN B]	–	–	0.08 (≈ 0.0866 µM)	–	–	–	–	–
